Test results: ChEMBL document CHEMBL1926569, “Novel (E)-1-(4-methyl-2-(alkylamino)thiazol-5-yl)-3-arylprop-2-en-1-ones as potent antimicrobial agents” (2011)
Converted amounts (≈) assume the structure as drawn.

How the values were obtained:
Staphylococcus aureus [1] = assay: Antibacterial activity against Staphylococcus aureus ATCC 6538 after 24 hrs by microdilution method; assay type: functional; details: ATCC 6538, 24 h
Outline: (§1)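 Broth microdilution in 96-well plates. Bacterial suspensions were adjusted in sterile saline to 1.0 × 10⁵ CFU/ml, prepared daily and kept at 4 °C. Compound was added to LB broth with 1.0 × 10⁴ CFU per well and shaken at 160 rpm for 24 h at […] (so in the source). MIC is the lowest concentration with no visible growth under a binocular microscope. OD655 was also read. Duplicate, repeated three times.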

Bacillus cereus [2] = assay: Antibacterial activity against clinical isolate of Bacillus cereus after 24 hrs by microdilution method; assay type: functional; outline: as §1
Micrococcus flavus [3] = assay: Antibacterial activity against Micrococcus flavus ATCC 10240 after 24 hrs by microdilution method; assay type: functional; details: ATCC 10240, 24 h; outline: as §1
Listeria monocytogenes [4] = assay: Antibacterial activity against Listeria monocytogenes NCTC 7973 after 24 hrs by microdilution method; assay type: functional; details: NCTC 7973, 24 h; outline: as §1
Pseudomonas aeruginosa [5] = assay: Antibacterial activity against Pseudomonas aeruginosa ATCC 27853 after 24 hrs by microdilution method; assay type: functional; details: ATCC 27853, 24 h; outline: as §1
Salmonella typhimurium [6] = assay: Antibacterial activity against Salmonella Typhimurium ATCC 13311 after 24 hrs by microdilution method; assay type: functional, Salmonella enterica subsp. enterica serovar Typhimurium; details: Salmonella enterica, ATCC 13311, 24 h; outline: as §1
Escherichia coli [7] = assay: Antibacterial activity against Escherichia coli ATCC 35210 after 24 hrs by microdilution method; assay type: functional; details: ATCC 35210, 24 h; outline: as §1
Enterococcus faecalis [8] = assay: Antibacterial activity against Enterococcus faecalis isolated from human after 24 hrs by microdilution method; assay type: functional; outline: as §1
Staphylococcus aureus [9] = assay: Antibacterial activity against Staphylococcus aureus ATCC 6538 incubated for 24 hrs followed by serial sub-cultivation for 24 hrs by microdilution method; assay type: functional; details: ATCC 6538, 24 h
Outline: (§2)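 MBC: after the 24 h LB broth microdilution (1.0 × 10⁴ CFU per well, 160 rpm), wells were serially sub-cultured into fresh broth plates and incubated a further 24 h. MBC is the lowest concentration with no visible growth, taken as 99.5% killing of the original inoculum. Duplicate, repeated three times.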

Bacillus cereus [10] = assay: Antibacterial activity against clinical isolate of Bacillus cereus incubated for 24 hrs followed by serial sub-cultivation for 24 hrs by microdilution; assay type: functional; outline: as §2
Micrococcus flavus [11] = assay: Antibacterial activity against Micrococcus flavus ATCC 10240 incubated for 24 hrs followed by serial sub-cultivation for 24 hrs by microdilution; assay type: functional; details: ATCC 10240, 24 h; outline: as §2
Listeria monocytogenes [12] = assay: Antibacterial activity against Listeria monocytogenes NCTC 7973 incubated for 24 hrs followed by serial sub-cultivation for 24 hrs by microdilution; assay type: functional; details: NCTC 7973, 24 h; outline: as §2
Pseudomonas aeruginosa [13] = assay: Antibacterial activity against Pseudomonas aeruginosa ATCC 27853 incubated for 24 hrs followed by serial sub-cultivation for 24 hrs by microdilution; assay type: functional; details: ATCC 27853, 24 h; outline: as §2
Salmonella typhimurium [14] = assay: Antibacterial activity against Salmonella Typhimurium ATCC 13311 incubated for 24 hrs followed by serial sub-cultivation for 24 hrs by microdilution; assay type: functional, Salmonella enterica subsp. enterica serovar Typhimurium; details: Salmonella enterica, ATCC 13311, 24 h; outline: as §2
Escherichia coli [15] = assay: Antibacterial activity against Escherichia coli ATCC 35210 incubated for 24 hrs followed by serial sub-cultivation for 24 hrs by microdilution; assay type: functional; details: ATCC 35210, 24 h; outline: as §2
Enterococcus faecalis [16] = assay: Antibacterial activity against Enterococcus faecalis isolated from human incubated for 24 hrs followed by serial sub-cultivation for 24 hrs by microdilution; assay type: functional; outline: as §2
Aspergillus ochraceus [17] = assay: Antifungal activity against Aspergillus ochraceus ATCC 12066 after 72 hrs by serial dilution technique; assay type: functional; details: ATCC 12066, 72 h
Outline: (§3)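 Modified microdilution in 96-well plates. Fungi were kept on malt agar at 4 °C. Spores were washed off in sterile 0.85% saline with 0.1% Tween 80. Compounds were dissolved at 1 mg/ml in 5% DMSO with 0.1% Tween 80 and added to malt broth with inoculum. Plates were shaken at 160 rpm for 72 h at 28 °C. Duplicate, repeated three times.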

Aspergillus niger [18] = assay: Antifungal activity against Aspergillus niger ATCC 6275 after 72 hrs by serial dilution technique; assay type: functional; details: ATCC 6275, 72 h; outline: as §3
Aspergillus flavus [19] = assay: Antifungal activity against Aspergillus flavus ATCC 9643 after 72 hrs by serial dilution technique; assay type: functional; details: ATCC 9643, 72 h; outline: as §3
Talaromyces funiculosus [20] = assay: Antifungal activity against Penicillium funiculosum ATCC 36839 after 72 hrs by serial dilution technique; assay type: functional; details: ATCC 36839, 72 h; outline: as §3
Penicillium ochrochloron [21] = assay: Antifungal activity against Penicillium ochrochloron ATCC 9112 after 72 hrs by serial dilution technique; assay type: functional; details: ATCC 9112, 72 h; outline: as §3
Trichoderma viride [22] = assay: Antifungal activity against Trichoderma viride IAM 5061 after 72 hrs by serial dilution technique; assay type: functional; details: IAM 5061, 72 h; outline: as §3
Candida albicans [23] = assay: Antifungal activity against Candida albicans isolated from human after 72 hrs by serial dilution technique; assay type: functional; outline: as §3
Aspergillus ochraceus [24] = assay: Antifungal activity against Aspergillus ochraceus ATCC 12066 incubated for 72 hrs followed by serial sub-cultivation for 72 hrs by serial dilution technique; assay type: functional; details: ATCC 12066, 72 h
Outline: (§4)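 MFC: material from 72 h malt broth microdilution wells was serially sub-cultured into fresh broth plates and incubated a further 72 h at 28 °C. Fungicidal concentration is taken from growth after sub-culture. Duplicate, repeated three times.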

Aspergillus fumigatus [25] = assay: Antifungal activity against Aspergillus fumigatus isolated from human incubated for 72 hrs followed by serial sub-cultivation for 72 hrs by serial dilution technique; assay type: functional; outline: as §4
Aspergillus niger [26] = assay: Antifungal activity against Aspergillus niger ATCC 6275 incubated for 72 hrs followed by serial sub-cultivation for 72 hrs by serial dilution technique; assay type: functional; details: ATCC 6275, 72 h; outline: as §4
Aspergillus flavus [27] = assay: Antifungal activity against Aspergillus flavus ATCC 9643 incubated for 72 hrs followed by serial sub-cultivation for 72 hrs by serial dilution technique; assay type: functional; details: ATCC 9643, 72 h; outline: as §4
Talaromyces funiculosus [28] = assay: Antifungal activity against Penicillium funiculosum ATCC 36839 incubated for 72 hrs followed by serial sub-cultivation for 72 hrs by serial dilution technique; assay type: functional; details: ATCC 36839, 72 h; outline: as §4
Penicillium ochrochloron [29] = assay: Antifungal activity against Penicillium ochrochloron ATCC 9112 incubated for 72 hrs followed by serial sub-cultivation for 72 hrs by serial dilution technique; assay type: functional; details: ATCC 9112, 72 h; outline: as §4
Trichoderma viride [30] = assay: Antifungal activity against Trichoderma viride IAM 5061 incubated for 72 hrs followed by serial sub-cultivation for 72 hrs by serial dilution technique; assay type: functional; details: IAM 5061, 72 h; outline: as §4
Candida albicans [31] = assay: Antifungal activity against Candida albicans isolated from human incubated for 72 hrs followed by serial sub-cultivation for 72 hrs by serial dilution technique; assay type: functional; outline: as §4
Pseudomonas aeruginosa [32] = assay: Ratio of ampicillin MIC to compound MIC for Pseudomonas aeruginosa ATCC 27853; assay type: functional
Aspergillus ochraceus [33] = assay: Ratio of bifonazole to compound for Aspergillus ochraceus ATCC 12066; assay type: functional
Aspergillus niger [34] = assay: Ratio of bifonazole to compound for Aspergillus niger ATCC 6275; assay type: functional
Talaromyces funiculosus [35] = assay: Ratio of bifonazole to compound for Penicillium funiculosum ATCC 36839; assay type: functional
Penicillium ochrochloron [36] = assay: Ratio of bifonazole to compound for Penicillium ochrochloron ATCC 9112; assay type: functional
Trichoderma viride [37] = assay: Ratio of bifonazole to compound for Trichoderma viride IAM 5061; assay type: functional
Candida albicans [38] = assay: Ratio of bifonazole to compound for Candida albicans isolated from human; assay type: functional
Aspergillus ochraceus [39] = assay: Ratio of ketoconazole to compound for Aspergillus ochraceus ATCC 12066; assay type: functional
Aspergillus fumigatus [40] = assay: Ratio of ketoconazole to compound for Aspergillus fumigatus isolated from human; assay type: functional
Penicillium ochrochloron [41] = assay: Ratio of ketoconazole to compound for Penicillium ochrochloron ATCC 9112; assay type: functional
Candida albicans [42] = assay: Ratio of ketoconazole to compound for Candida albicans isolated from human; assay type: functional
Aspergillus ochraceus [43] = assay: Antifungal activity against Aspergillus ochraceus after 72 hrs by serial dilution technique

Compound: CCNc1nc(C)c(C(=O)/C=C/c2ccc(OC)cc2)s1
- MIC (Staphylococcus aureus [1]): 66.2 µM (≈ 20 µg/mL)
- MIC (Bacillus cereus [2]): 66.2 µM (≈ 20 µg/mL)
- MIC (Micrococcus flavus [3]): 31.3 µM (≈ 9.47 µg/mL)
- MIC (Listeria monocytogenes [4]): 82.8 µM (≈ 25 µg/mL)
- MIC (Pseudomonas aeruginosa [5]): 66.2 µM (≈ 20 µg/mL)
- MIC (Salmonella typhimurium [6]): 49.7 µM (≈ 15 µg/mL)
- MIC (Escherichia coli [7]): 49.7 µM (≈ 15 µg/mL)
- MIC (Enterococcus faecalis [8]): 66.2 µM (≈ 20 µg/mL)
- MBC (Staphylococcus aureus [9]): 99.3 µM (≈ 30 µg/mL)
- MBC (Bacillus cereus [10]): 82.8 µM (≈ 25 µg/mL)
- MBC (Micrococcus flavus [11]): 82.5 µM (≈ 24.9 µg/mL)
- MBC (Listeria monocytogenes [12]): 99.3 µM (≈ 30 µg/mL)
- MBC (Pseudomonas aeruginosa [13]): 82.8 µM (≈ 25 µg/mL)
- MBC (Salmonella typhimurium [14]): 49.7 µM (≈ 15 µg/mL)
- MBC (Escherichia coli [15]): 66.2 µM (≈ 20 µg/mL)
- MBC (Enterococcus faecalis [16]): 99.3 µM (≈ 30 µg/mL)
- MIC (Aspergillus ochraceus [17]): 66.2 µM (≈ 20 µg/mL)
- MIC (Aspergillus niger [18]): 33.1 µM (≈ 10 µg/mL)
- MIC (Aspergillus flavus [19]): 66.2 µM (≈ 20 µg/mL)
- MIC (Talaromyces funiculosus [20]): 33.1 µM (≈ 10 µg/mL)
- MIC (Penicillium ochrochloron [21]): 66.2 µM (≈ 20 µg/mL)
- MIC (Trichoderma viride [22]): 33.1 µM (≈ 10 µg/mL)
- MIC (Candida albicans [23]): 66.2 µM (≈ 20 µg/mL)
- MFC (Aspergillus ochraceus [24]): 82.8 µM (≈ 25 µg/mL)
- MFC (Aspergillus fumigatus [25]): 82.8 µM (≈ 25 µg/mL)
- MFC (Aspergillus niger [26]): 66.2 µM (≈ 20 µg/mL)
- MFC (Aspergillus flavus [27]): 82.8 µM (≈ 25 µg/mL)
- MFC (Talaromyces funiculosus [28]): 66.2 µM (≈ 20 µg/mL)
- MFC (Penicillium ochrochloron [29]): 82.8 µM (≈ 25 µg/mL)
- MFC (Trichoderma viride [30]): 66.2 µM (≈ 20 µg/mL)
- MFC (Candida albicans [31]): 82.8 µM (≈ 25 µg/mL)
- Ratio (Pseudomonas aeruginosa [32]): 10
- Ratio (Aspergillus ochraceus [33]): 10
- Ratio (Aspergillus niger [34]): 10
- Ratio (Talaromyces funiculosus [35]): 10
- Ratio (Penicillium ochrochloron [36]): 10
- Ratio (Trichoderma viride [37]): 10
- Ratio (Candida albicans [38]): 10
- Ratio (Aspergillus ochraceus [39]): 10
- Ratio (Aspergillus fumigatus [40]): 10
- Ratio (Penicillium ochrochloron [41]): 10
- Ratio (Candida albicans [42]): 10
- MIC (Aspergillus ochraceus [43]): 66.2 µM (≈ 20 µg/mL)
